Data on one compound can be found in ChEMBL document CHEMBL1146530, “Antihyperglycemic effect of puerarin in streptozotocin-induced diabetic rats” (2003).

The test system of experiment [1] is Rattus norvegicus. The experiment can be described thus: Antihyperglycemic effect in normal Wistar rat assessed as decrease in plasma glucose level at 15 mg/kg, iv measured after 5 mins of glucose challenge by intravenous glucose challenge test.
The subject of experiment [2] is Rattus norvegicus. In words: Induction of GLUT4 protein level in STZ- induced diabetic Wistar rat soleus muscle at 15 mg/kg, iv tid every 8 hrs for 3 days by Western blot relative to vehicle treated normal rat. Type of experiment: functional. Put shortly: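 Same 3-day tid 15.0 mg/kg iv regimen. Soleus homogenate (50 µg protein) was run on 10% SDS-PAGE and transferred to PVDF. Blots were probed overnight at 4 °C with mouse anti-rat GLUT4 (1:1000); β-tubulin (1:500) served as loading control. Detection was by peroxidase secondary and ECL, with densitometry at 45 kDa (GLUT4) and 50 kDa (β-tubulin). n = 4.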
(In western blotting, separated proteins are transferred to a membrane and probed.)

Experiment [3] can be described thus: Antihyperglycemic activity against STZ- induced diabetic Wistar rat soleus muscle assessed as 2-[1-14C]-deoxy-D-glucose uptake at 100 umol/L after 30 mins relative to control. Type of experiment: functional. Put shortly:
(§1)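 Soleus muscle strips ([…]) from rats made diabetic with STZ (60 mg/kg iv), used 2 weeks later. Strips were preincubated 30 min in KRBB (37 °C, pH 7.4, 1 mmol/L glucose, 1% fatty acid-free BSA, 5% CO2 in O2), then exposed to test agent 30 min. Next came 2-[1-14C]-deoxy-D-glucose (1 µCi/mL) for 5 min. Strips were dissolved in NaOH and counted by β-counting. Nonspecific uptake was defined with 20 µmol/L cytochalasin B and subtracted. Results are given as % of KRBB-only basal uptake. The 1 nmol/L insulin reference was run the same way.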

Experiment [4] can be described thus: Antihyperglycemic activity against STZ- induced diabetic Wistar rat soleus muscle assessed as 2-[1-14C]-deoxy-D-glucose uptake at 0.01 umol/L after 30 mins relative to control. It counts as functional. The procedure, abridged:
as §1

In experiment [5] the test system is Rattus norvegicus. The experiment can be described thus: Induction of GLUT4 mRNA level in STZ- induced diabetic Wistar rat soleus muscle at 15 mg/kg, iv tid every 8 hrs for 3 days by Northern blot relative to beta-actin expression. It counts as functional. The procedure, abridged:
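Rats received 15.0 mg/kg iv tid (every 8 h) for 3 days and were killed fasting. Soleus total RNA (20 µg) was denatured in formaldehyde/formamide at 55 °C and run on a 1.2% agarose/formaldehyde gel. Blots were probed with [α-32P]dCTP-labelled probe at 65 °C for 2 h and washed to 0.1× SSC/0.1% SDS at 40 °C. GLUT4 was normalized to β-actin; n = 4, mean ± SEM.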

The species entered for experiment [6] is Rattus norvegicus. In words: Antihyperglycemic activity against STZ- induced diabetic Wistar rat soleus muscle assessed as 2-[1-14C]-deoxy-D-glucose uptake after 30 mins. It counts as functional, tissue-based. The procedure, abridged:
as §1

The test system of experiment [7] is Rattus norvegicus. In words: Antihyperglycemic effect in STZ- induced diabetic Wistar rat model assessed as reduction in plasma glucose level at 20 mg/kg, iv measured after 30 mins. Type of experiment: functional, organism-based. On the set-up: dose 20 mg/kg. The procedure, abridged:
(§2)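 Fasting STZ-diabetic rats (60 mg/kg iv, 2 weeks earlier; glucose ≥20 mmol/L) got a single tail-vein bolus (5.0-20.0 mg/kg in normal saline). Vehicle controls received the same volume. Tail-vein blood was drawn 30 min later under pentobarbital (30.0 mg/kg ip). Plasma glucose was measured by enzymatic kit at 37 °C for 10 min, run in duplicate. n = 8 per group; mean ± SEM.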

Experiment [8] has as its system Rattus norvegicus. In words: Antihyperglycemic effect in normal Wistar rat assessed as reduction in plasma glucose level at 15 mg/kg, iv measured after 30 mins by intravenous glucose challenge test.
Experiment [9] concerns Rattus norvegicus. The experiment can be described thus: Antihyperglycemic effect in STZ- induced diabetic Wistar rat model assessed as reduction in plasma glucose level at 15 mg/kg, iv measured after 30 mins. On the set-up: scale not given: the % may be the effect or the level left. It counts as functional. Put shortly: as §2
Experiment [10] deals with Rattus norvegicus. The experiment can be described thus: Antihyperglycemic effect in iv dosed STZ- induced diabetic Wistar rat model assessed as reduction in plasma glucose level measured after 30 mins. Type of experiment: functional, organism-based. Put shortly:
as §2

Experiment [11] concerns Rattus norvegicus. The experiment can be described thus: Antihyperglycemic effect in normal Wistar rat assessed as decrease in plasma glucose level at 15 mg/kg, iv measured after 15 mins of glucose challenge by intravenous glucose challenge test.
Experiment [12] concerns Rattus norvegicus. In words: Antihyperglycemic effect in STZ- induced diabetic Wistar rat model assessed as decrease in plasma glucose level at 15 mg/kg, iv tid every 8 hrs for 3 days. Type of experiment: functional. Put shortly:
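STZ-diabetic rats were dosed at 15.0 mg/kg iv into the tail vein every 8 h (tid) for 3 days. Vehicle-treated diabetic and normal rats served as comparisons. Plasma glucose was measured in fasting animals after the final dose.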

In experiment [13] the target is Solute carrier family 2, facilitated glucose transporter member 4 (Rattus norvegicus) (UniProt P19357). In words: Induction of GLUT4 protein level in STZ- induced diabetic Wistar rat soleus muscle at 15 mg/kg, iv tid every 8 hrs for 3 days by Western blot relative to beta-tubulin expression.

Active and inactive are the calls of the source. The calls are words filed in the database; no cut-off is given here.

For the compound `O=c1c(-c2ccc(O)cc2)coc2c([C@@H]3O[C@H](CO)[C@@H](O)[C@H](O)[C@H]3O)c(O)ccc12` [PUERARIN], the Activity in the experiment on Rattus norvegicus [1] was 13.4 mmol/L; with Rattus norvegicus [2], 80%; in experiment [3] it was 145%; in experiment [4], 108%; with Rattus norvegicus [5], 1.01 a.u; in the experiment filed under Rattus norvegicus [6] it was “Dose-dependent effect”. Besides, the Activity is 3.9 mmol/L in the experiment with Rattus norvegicus [8]; 33.5% with Rattus norvegicus [9]; “Dose-dependent effect” in the experiment with Rattus norvegicus [10]; 16.5 mmol/L with Rattus norvegicus [12]; 0.88 a.u in [13]. Further, the result in the experiment on Rattus norvegicus [7] and in the experiment with Rattus norvegicus [11] was Active.
